Assay results taken from ChEMBL document CHEMBL3407480, “6-Sulfonylbenzothiazolones as potential scaffolds for the design of 5-HT6 ligands” (Eur J Med Chem, 2015).

Assays:
[1] = Cytotoxicity against human SH-SY5Y cells assessed as inhibition of cell growth after 72 hrs by MTT assay; type: cell-based
Method in brief: (§1)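 SH-SY5Y cells grown in DMEM with 2 mM L-glutamine, streptomycin, 100 IU/mL penicillin, 1 mM non-essential amino acids, 10% heat-inactivated FBS, 37 °C, 5% CO₂. Seeded at 2000 cells/well, serum-starved 24 h for synchrony, then exposed to test compounds (DMSO below 0.1%) at various concentrations up to 100. Growth read by MTT colorimetric assay after 72 h.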

[2] = biological target: T1, 5-hydroxytryptamine receptor 6 (Homo sapiens, UniProt P50406); assay: Displacement of [3H]LSD from human 5-HT6 receptor expressed in HEK293 cell membranes at 100 nM incubated for 60 mins by radioligand binding assay
T1 sequence (P50406 whole entry): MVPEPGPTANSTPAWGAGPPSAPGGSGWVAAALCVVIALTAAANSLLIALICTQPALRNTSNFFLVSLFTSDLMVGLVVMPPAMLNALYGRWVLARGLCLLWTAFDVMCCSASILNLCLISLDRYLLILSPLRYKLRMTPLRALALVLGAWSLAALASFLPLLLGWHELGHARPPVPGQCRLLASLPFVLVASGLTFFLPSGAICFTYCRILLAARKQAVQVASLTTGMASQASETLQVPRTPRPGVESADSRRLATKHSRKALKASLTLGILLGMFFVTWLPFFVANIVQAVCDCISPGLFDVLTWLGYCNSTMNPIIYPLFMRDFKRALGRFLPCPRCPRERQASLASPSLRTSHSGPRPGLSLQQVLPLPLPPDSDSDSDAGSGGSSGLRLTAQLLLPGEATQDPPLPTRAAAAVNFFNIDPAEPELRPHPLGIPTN
Method in brief: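 Competition binding on membranes of HEK-293 cells transiently expressing human 5-HT6; 4 of protein incubated 60 min at 37 °C in duplicate with 2.5 nM [3H]-LSD in 50 mM Tris-HCl pH 7.4, 10 mM MgCl₂, 0.5 mM EDTA. Compounds tested at 10^-7 M for % displacement (n = 3), then Ki calculated. GF/C filtration, five ice-cold buffer washes.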

[3] = Cytotoxicity against human SH-SY5Y cells assessed as inhibition of cell growth at 100 uM after 72 hrs by MTT assay; type: cell-based; details: read-out: GI; method in brief: as §1
[4] = biological target: T1, 5-hydroxytryptamine receptor 6; assay: Displacement of [3H]LSD from human 5-HT6 receptor expressed in HEK293 cell membranes incubated for 60 mins by radioligand binding assay

Compound `O=c1sc2cc(S(=O)(=O)c3ccccc3)ccc2n1CCN1CCCCC1` has an IC50 [1] of 44.1 µM and an inhibition [2] of 11%.

Work on `CN(C)CCn1c(=O)sc2cc(S(=O)(=O)N(C)c3ccccc3)ccc21` yielded an IC50 [1] of 91 µM and an inhibition [2] of 5%.

`O=c1sc2cc(S(=O)(=O)Nc3ccccc3)ccc2n1CCN1CCCCC1` showed an IC50 [1] of 17.4 µM and an inhibition [2] of 7%.

Work on `CN(c1cccc2ccccc12)S(=O)(=O)c1ccc2c(c1)sc(=O)n2CCN1CCCCC1` yielded an IC50 [1] of 91.9 µM and an inhibition [2] of 14%.

With `O=c1sc2cc(NS(=O)(=O)c3ccc4ccccc4c3)ccc2n1CCN1CCCC1` the inhibition at 72 h, 100 µM [3] was 28% and the inhibition [2] was 0%.

`CN(C)CCn1c(=O)sc2cc(S(=O)(=O)c3ccccc3)ccc21` gave an IC50 [1] of 86.9 µM and an inhibition [2] of 16%.

`CN(C)CCn1c(=O)sc2cc(S(=O)(=O)Nc3cccc4ccccc34)ccc21` gave an IC50 [1] of 45.7 µM and a Ki [4] of 0.1 µM.

Work on `O=c1sc2cc(S(=O)(=O)Nc3cccc4ccccc34)ccc2n1CCN1CCCC1` yielded an IC50 [1] of 68.6 µM and an inhibition [2] of 0%.

Compound `CN(C)CCn1c(=O)sc2cc(S(=O)(=O)Nc3ccccc3)ccc21` has an inhibition at 72 h, 100 µM [3] of 0% and an inhibition [2] of 21%.

`O=c1sc2cc(S(=O)(=O)Nc3cccc4ccccc34)ccc2n1CCN1CCCCC1` gave an IC50 [1] of 25.2 µM and an inhibition [2] of 3%.

`CN(c1ccccc1)S(=O)(=O)c1ccc2c(c1)sc(=O)n2CCN1CCCC1` gave an IC50 [1] of 49.5 µM and an inhibition [2] of 10%.

Work on `O=c1sc2cc(NS(=O)(=O)c3ccccc3)ccc2n1CCN1CCCC1` yielded an inhibition at 72 h, 100 µM [3] of 25% and an inhibition [2] of 11%.

In the case of `CN(C)CCn1c(=O)sc2cc(S(=O)(=O)N(C)c3cccc4ccccc34)ccc21`, the IC50 [1] is reported as 29 µM and the inhibition [2] is reported as 0%.

Work on `O=c1sc2cc(NS(=O)(=O)c3ccc4ccccc4c3)ccc2n1CCN1CCCCC1` yielded an inhibition at 72 h, 100 µM [3] of 5% and an inhibition [2] of 4%.

Compound `O=c1sc2cc(S(=O)(=O)Nc3ccccc3)ccc2n1CCN1CCCC1` has an IC50 [1] of 10 µM and an inhibition [2] of 37%.

`O=c1sc2cc(NS(=O)(=O)c3ccccc3)ccc2n1CCN1CCCCC1` showed an inhibition at 72 h, 100 µM [3] of 39% and an inhibition [2] of 6%.

Work on `CN(C)CCn1c(=O)sc2cc(NS(=O)(=O)c3ccccc3)ccc21` yielded an inhibition at 72 h, 100 µM [3] of 20% and an inhibition [2] of 5%.

Work on `CN(c1ccccc1)S(=O)(=O)c1ccc2c(c1)sc(=O)n2CCN1CCCCC1` yielded an IC50 [1] of 50 µM and an inhibition [2] of 0%.

`CN(C)CCn1c(=O)sc2cc(NS(=O)(=O)c3ccc4ccccc4c3)ccc21` showed an inhibition at 72 h, 100 µM [3] of 17% and an inhibition [2] of 22%.

`O=c1sc2cc(N(S(=O)(=O)c3ccccc3)S(=O)(=O)c3ccccc3)ccc2n1CCN1CCCC1` gave an inhibition at 72 h, 100 µM [3] of 19% and an inhibition [2] of 20%.

`CN(c1cccc2ccccc12)S(=O)(=O)c1ccc2c(c1)sc(=O)n2CCN1CCCC1` gave an IC50 [1] of 102 µM and an inhibition [2] of 40%.
